In ChEMBL document CHEMBL3616420, “Nitrogenated honokiol derivatives allosterically modulate GABAA receptors and act as strong partial agonists” (Bioorg Med Chem, 2015):
Calls of active or inactive are those of the source. The rule behind the calls is not given here.

Key:
Type in all cases: cell-based
[1] = molecular target: T1, GABA-A receptor; alpha-1/beta-2/gamma-2 (Homo sapiens) (UniProt P14867+P47870+P18507); assay: Partial agonist activity at GABAAalpha1beta2gamma2s receptor (unknown origin) expressed in Xenopus laevis oocytes assessed as induction of chloride current by two-microelectrode voltage-clamp method relative to GABA
In short: (§1)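 Stage V–VI Xenopus laevis oocytes, defolliculated with 2 mg/mL collagenase, were injected with subunit cRNAs (approx. 300–3000 pg/nL/subunit) and stored at +18 °C in modified ND96 (pH 7.4). Chloride currents were recorded by two-microelectrode voltage clamp at +21 °C, holding potential −70 mV. Washout was 1.5 min at low compound concentrations and 30 min at high ones. Curves were fitted to a Hill equation. Values are mean ± SE from at least 3 oocytes and 2 batches.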

[2] = molecular target: T2, GABA-A receptor; alpha-1/beta-2/gamma-2 (Homo sapiens, UniProt P14867+P18507+P47870); assay: Allosteric modulation of GABAAalpha1beta2gamma2s receptor (unknown origin) expressed in Xenopus laevis oocytes assessed as potentiation of GABA-induced chloride current by two-microelectrode voltage-clamp method; in short: as §1
T2 sequence (P14867 whole entry): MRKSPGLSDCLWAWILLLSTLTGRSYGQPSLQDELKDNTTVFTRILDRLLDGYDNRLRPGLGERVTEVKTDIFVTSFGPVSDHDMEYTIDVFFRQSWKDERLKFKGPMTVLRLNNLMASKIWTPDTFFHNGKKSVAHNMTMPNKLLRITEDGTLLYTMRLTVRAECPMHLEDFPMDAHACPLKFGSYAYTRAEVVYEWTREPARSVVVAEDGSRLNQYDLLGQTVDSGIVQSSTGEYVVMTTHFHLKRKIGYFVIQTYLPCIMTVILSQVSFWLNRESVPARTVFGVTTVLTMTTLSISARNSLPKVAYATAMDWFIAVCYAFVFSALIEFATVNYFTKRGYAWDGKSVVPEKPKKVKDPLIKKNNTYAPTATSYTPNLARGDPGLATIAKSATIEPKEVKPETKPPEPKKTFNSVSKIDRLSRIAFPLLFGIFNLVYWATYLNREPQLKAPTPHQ
T2 sequence (P47870 whole entry): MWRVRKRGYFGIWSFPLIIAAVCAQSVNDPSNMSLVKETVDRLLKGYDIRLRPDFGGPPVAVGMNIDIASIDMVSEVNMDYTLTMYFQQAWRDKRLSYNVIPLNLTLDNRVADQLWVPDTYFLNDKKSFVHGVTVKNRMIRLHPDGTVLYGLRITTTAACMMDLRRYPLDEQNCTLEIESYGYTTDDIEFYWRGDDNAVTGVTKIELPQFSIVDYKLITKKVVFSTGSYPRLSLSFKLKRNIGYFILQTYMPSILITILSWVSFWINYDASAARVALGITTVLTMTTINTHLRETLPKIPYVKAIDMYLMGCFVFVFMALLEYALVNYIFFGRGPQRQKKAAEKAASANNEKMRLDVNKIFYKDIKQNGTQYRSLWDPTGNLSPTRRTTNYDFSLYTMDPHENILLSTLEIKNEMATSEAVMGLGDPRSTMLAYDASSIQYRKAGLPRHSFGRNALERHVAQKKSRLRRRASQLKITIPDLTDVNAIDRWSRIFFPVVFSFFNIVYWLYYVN
T2 sequence (P18507 whole entry): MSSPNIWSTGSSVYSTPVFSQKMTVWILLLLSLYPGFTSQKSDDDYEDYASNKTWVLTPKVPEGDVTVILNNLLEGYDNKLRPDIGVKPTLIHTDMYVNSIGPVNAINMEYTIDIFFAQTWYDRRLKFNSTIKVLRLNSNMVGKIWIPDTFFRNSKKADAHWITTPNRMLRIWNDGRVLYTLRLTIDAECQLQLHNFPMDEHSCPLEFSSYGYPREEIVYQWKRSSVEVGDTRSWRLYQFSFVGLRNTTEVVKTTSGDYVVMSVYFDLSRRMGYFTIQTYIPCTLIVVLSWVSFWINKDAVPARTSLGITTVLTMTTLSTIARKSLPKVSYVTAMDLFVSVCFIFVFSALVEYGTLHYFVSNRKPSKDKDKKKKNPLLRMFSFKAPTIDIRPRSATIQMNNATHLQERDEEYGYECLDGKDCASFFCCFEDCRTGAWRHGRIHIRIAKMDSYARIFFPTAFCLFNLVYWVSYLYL

[3] = molecular target: T1, GABA-A receptor; alpha-1/beta-2/gamma-2 (Homo sapiens); assay: Allosteric modulation of GABAAalpha1beta2gamma2s receptor (unknown origin) expressed in Xenopus laevis oocytes assessed as potentiation of GABA-induced chloride current by two-microelectrode voltage-clamp method relative to GABA; in short: as §1
[4] = molecular target: T2, GABA-A receptor; alpha-1/beta-2/gamma-2; assay: Partial agonist activity at GABAAalpha1beta2gamma2s receptor (unknown origin) expressed in Xenopus laevis oocytes assessed as induction of chloride current by two-microelectrode voltage-clamp method
[5] = molecular target: T1, GABA-A receptor; alpha-1/beta-2/gamma-2 (Homo sapiens); assay: Partial agonist activity at GABAAalpha1beta2gamma2s receptor (unknown origin) expressed in Xenopus laevis oocytes assessed as potentiation of GABA-induced chloride current at 100 uM by two-microelectrode voltage-clamp method
In short: (§2)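 Stage V–VI Xenopus oocytes were injected with 10–50 nL of DEPC-treated water carrying each GABAA subunit cRNA at about 300–3000 pg/nL/subunit. Oocytes were kept at +18 °C in modified ND96 (pH 7.4). Chloride currents were recorded by two-microelectrode voltage clamp at +21 °C, holding at −70 mV. Washout was lengthened at high drug concentrations. Values are mean SE from ≥3 oocytes and ≥2 batches.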

[6] = molecular target: T1, GABA-A receptor; alpha-1/beta-2/gamma-2 (Homo sapiens); assay: Allosteric modulation of GABAAalpha1beta2gamma2s receptor (unknown origin) expressed in Xenopus laevis oocytes assessed as potentiation of GABA-induced chloride current at 100 uM by two-microelectrode voltage-clamp method; in short: as §2

Row | SMILES | Activity [1] | EC50 [2] [µM] | Emax [3] [%] | Emax [1] [%] | EC50 [4] [µM] | Activity [5] | Activity [6]
1 | CCCc1cc(N)c(O)c(-c2ccc(OCC)c(CCC)c2)c1 |  | 14.4 | 93.7 | 29 | 33.2 | Active | Active
2 | CCCc1cc(NC(C)=O)c(O)c(-c2ccc(OCC)c(CCC)c2)c1 |  | 1.8 | 123 | 32 | 6.9 | Active | Active
3 | CCCc1ccc(OC)c(-c2cc(CCC)c(O)c(NC(C)=O)c2)c1 | inactive | 24.6 | 42.5 |  |  |  | 
4 | C=CCc1ccc(O)c(-c2ccc(O)c(CC=C)c2)c1 [HONOKIOL] |  |  |  | 78 | 76.2 |  | 

Continued, in another order:

Row | Activity [1] | EC50 [2] [µM] | Emax [3] [%] | SMILES | Emax [1] [%] | EC50 [4] [µM] | Activity [5] | Activity [6]
5 | inactive | 21.5 | 91 | C=CCc1ccc(OCC)c(-c2cc(N)c(O)c(CC=C)c2)c1 |  |  |  | 
6 |  | 5.3 | 142 | C=CCc1cc(NC(C)=O)c(O)c(-c2ccc(OC)c(CC=C)c2)c1 | 63 | 68.1 |  | 
7 |  | 15.8 | 108 | CCCc1ccc(OC)c(-c2cc(N)c(O)c(CCC)c2)c1 | 52 | 62.2 | Active | Active
8 |  | 47.6 | 72 | C=CCc1ccc(OC)c(-c2cc(N)c(O)c(CC=C)c2)c1 | 59 | 144 | Active | Active
9 | inactive | 20.4 | 118 | CCCc1ccc(OCC)c(-c2cc(N)c(O)c(CCC)c2)c1 |  |  |  | 
